The text below walks through data of ChEMBL document CHEMBL4043120 (Bioorg Med Chem, 2017).

One may read the inhibition as the share of the control response that was lost under treatment. As a reminder, the IC50 is the concentration needed to halve the response being measured.

Test [1] deals with T1, Histone-lysine N-methyltransferase EHMT2 (Homo sapiens) (UniProt Q96KQ7).
T1 sequence (whole entry): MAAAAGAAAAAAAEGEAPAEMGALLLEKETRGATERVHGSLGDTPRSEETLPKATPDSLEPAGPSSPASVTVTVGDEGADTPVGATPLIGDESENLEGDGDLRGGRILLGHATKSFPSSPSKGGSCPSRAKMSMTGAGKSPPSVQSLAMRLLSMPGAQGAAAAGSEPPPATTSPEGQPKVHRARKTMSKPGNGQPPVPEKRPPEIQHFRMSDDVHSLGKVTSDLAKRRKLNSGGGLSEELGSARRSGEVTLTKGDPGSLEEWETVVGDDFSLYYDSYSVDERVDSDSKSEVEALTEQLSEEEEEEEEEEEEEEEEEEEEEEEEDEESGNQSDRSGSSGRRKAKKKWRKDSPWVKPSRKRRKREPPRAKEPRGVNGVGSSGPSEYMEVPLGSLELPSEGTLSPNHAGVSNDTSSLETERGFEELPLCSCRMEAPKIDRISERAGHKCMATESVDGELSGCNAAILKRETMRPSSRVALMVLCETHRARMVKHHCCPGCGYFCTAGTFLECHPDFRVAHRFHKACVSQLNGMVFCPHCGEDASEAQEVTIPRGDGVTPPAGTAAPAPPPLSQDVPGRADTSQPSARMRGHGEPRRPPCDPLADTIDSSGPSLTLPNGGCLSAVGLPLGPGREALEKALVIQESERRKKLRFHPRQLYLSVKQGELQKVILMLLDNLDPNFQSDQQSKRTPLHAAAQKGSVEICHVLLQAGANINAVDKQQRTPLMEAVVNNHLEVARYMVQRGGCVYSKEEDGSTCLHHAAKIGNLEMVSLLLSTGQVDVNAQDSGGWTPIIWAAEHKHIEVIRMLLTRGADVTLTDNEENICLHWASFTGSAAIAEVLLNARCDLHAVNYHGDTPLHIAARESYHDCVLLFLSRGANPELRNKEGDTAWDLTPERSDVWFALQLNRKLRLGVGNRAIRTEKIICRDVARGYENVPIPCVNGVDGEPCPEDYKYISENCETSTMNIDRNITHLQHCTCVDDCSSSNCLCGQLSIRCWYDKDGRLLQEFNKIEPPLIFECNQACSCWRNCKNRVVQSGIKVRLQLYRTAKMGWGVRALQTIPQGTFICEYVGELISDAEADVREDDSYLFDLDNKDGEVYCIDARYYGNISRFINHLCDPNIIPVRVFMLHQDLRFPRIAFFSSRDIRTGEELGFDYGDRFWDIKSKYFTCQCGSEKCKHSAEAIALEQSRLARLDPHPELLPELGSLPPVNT
Nature of the test: (§1) Inhibition of EHMT2 (unknown origin) preincubated for 15 mins followed by SAM and biotinylated H3K9 peptide addition measured after 30 mins by TR-FRET assay.

Test [2] deals with T2, Histone-lysine N-methyltransferase EHMT1 (Homo sapiens) (UniProt Q9H9B1).
T2 sequence (whole entry): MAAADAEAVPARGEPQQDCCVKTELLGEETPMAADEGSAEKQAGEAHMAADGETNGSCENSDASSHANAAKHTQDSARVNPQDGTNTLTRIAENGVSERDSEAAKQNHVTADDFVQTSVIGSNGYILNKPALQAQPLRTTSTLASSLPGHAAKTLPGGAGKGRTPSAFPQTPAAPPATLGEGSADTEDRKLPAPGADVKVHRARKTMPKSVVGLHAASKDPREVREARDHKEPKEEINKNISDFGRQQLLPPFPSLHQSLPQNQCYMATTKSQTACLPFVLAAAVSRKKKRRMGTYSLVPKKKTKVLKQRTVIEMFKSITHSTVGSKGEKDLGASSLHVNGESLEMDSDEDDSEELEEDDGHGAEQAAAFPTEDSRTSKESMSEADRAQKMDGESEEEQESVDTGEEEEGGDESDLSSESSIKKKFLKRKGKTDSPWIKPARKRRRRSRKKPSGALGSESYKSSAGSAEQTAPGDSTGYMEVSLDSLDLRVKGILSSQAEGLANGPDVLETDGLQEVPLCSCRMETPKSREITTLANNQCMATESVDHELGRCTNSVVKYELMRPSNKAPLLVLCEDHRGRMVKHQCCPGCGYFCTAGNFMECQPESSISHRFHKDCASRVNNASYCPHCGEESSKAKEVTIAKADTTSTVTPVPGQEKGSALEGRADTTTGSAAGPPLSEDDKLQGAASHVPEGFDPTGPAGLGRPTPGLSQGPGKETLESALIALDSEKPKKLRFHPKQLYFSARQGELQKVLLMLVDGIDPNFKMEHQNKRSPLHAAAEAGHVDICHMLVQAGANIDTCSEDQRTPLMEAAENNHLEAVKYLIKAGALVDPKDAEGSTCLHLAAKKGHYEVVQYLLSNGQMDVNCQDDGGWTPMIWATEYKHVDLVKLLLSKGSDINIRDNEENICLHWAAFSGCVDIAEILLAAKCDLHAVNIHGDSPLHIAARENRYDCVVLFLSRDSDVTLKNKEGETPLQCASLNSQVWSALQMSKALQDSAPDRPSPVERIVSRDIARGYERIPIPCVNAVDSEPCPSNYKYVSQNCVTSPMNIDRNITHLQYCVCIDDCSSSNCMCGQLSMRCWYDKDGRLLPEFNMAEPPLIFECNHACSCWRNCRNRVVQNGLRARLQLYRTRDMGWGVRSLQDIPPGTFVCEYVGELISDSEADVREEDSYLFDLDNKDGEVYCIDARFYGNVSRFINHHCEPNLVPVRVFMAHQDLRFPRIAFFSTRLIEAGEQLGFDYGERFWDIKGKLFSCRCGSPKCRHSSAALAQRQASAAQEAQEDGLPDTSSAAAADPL
Nature of the test: Inhibition of EHMT1 (unknown origin) at 200 uM preincubated for 5 mins followed by SAM and biotinylated H3K9 peptide addition measured after 120 mins by HTRF assay relative to control. The essentials: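 Final EHMT1 0.4 nM, biotinylated unmethylated H3(1-21)K9 peptide 150 nM, SAM 6 μM in 50 mM Tris-HCl pH 8.8, 50 mM NaCl, 1 mM DTT, 0.01% Tween-20; samples at 200 μM, 1% DMSO final. Detection by Eu-antibody plus streptavidin-XL665, 60 min. HTRF read: excitation 320 or 340 nm, emission 665/620 nm.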
On the technique in general: Time-resolved FRET reads energy transfer from a long-lived donor to a nearby acceptor.

The target in test [3] is T2, Histone-lysine N-methyltransferase EHMT1 (Homo sapiens). Nature of the test: (§2) Inhibition of EHMT1 (unknown origin) preincubated for 5 mins followed by SAM and biotinylated H3K9 peptide addition measured after 120 mins by HTRF assay. The essentials: (§3)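 Final 0.4 nM enzyme, 150 nM biotinylated H3(1-21)K9 peptide, 6 μM SAM, pH 8.8 Tris buffer, 1% DMSO. Eu-antibody/SA-XL665 HTRF read at 665/620 nm. Mean±SEM of 3-4 independent experiments in triplicate.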

Test [4] concerns the target T1, Histone-lysine N-methyltransferase EHMT2 (Homo sapiens). Put plainly: Inhibition of EHMT2 (unknown origin) at 400 uM preincubated for 15 mins followed by SAM and biotinylated H3K9 peptide addition measured after 30 mins by TR-FRET assay relative to control. The procedure, abridged: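 Single-point EHMT2 screen at 400 μM, 1% DMSO. Final 0.6 nM EHMT2, 0.5 µM biotinylated H3(1-21)K9 peptide, 3 µM SAM in 50 mM Tris-HCl pH 9.0, 50 mM NaCl, 1 mM DTT, 0.01% Tween-20. Detection 60 min with final 2 nM Eu-antibody, 50 nM ULight-streptavidin, 0.0001% poly-L-lysine. TR-FRET read at 665/620 nm.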

Test [5] concerns the target T3, Histone-lysine N-methyltransferase EHMT1 (Homo sapiens, UniProt Q9H9B1).
T3 sequence (Q9H9B1 whole entry): T2 sequence (whole entry)
The description is as §2. The essentials: as §3

For test [6], the target named is Protein arginine N-methyltransferase 1 (Homo sapiens) (UniProt Q99873). Put plainly: Inhibition of PRMT1 (unknown origin) at 400 uM preincubated for 5 mins followed by SAM and H4 (1 to 25 residues) peptide addition measured after 1 hr by HTRF assay relative to control.
Sequence of Protein arginine N-methyltransferase 1 (Homo sapiens) (Q99873 whole entry, looked up, the tested form may be a part): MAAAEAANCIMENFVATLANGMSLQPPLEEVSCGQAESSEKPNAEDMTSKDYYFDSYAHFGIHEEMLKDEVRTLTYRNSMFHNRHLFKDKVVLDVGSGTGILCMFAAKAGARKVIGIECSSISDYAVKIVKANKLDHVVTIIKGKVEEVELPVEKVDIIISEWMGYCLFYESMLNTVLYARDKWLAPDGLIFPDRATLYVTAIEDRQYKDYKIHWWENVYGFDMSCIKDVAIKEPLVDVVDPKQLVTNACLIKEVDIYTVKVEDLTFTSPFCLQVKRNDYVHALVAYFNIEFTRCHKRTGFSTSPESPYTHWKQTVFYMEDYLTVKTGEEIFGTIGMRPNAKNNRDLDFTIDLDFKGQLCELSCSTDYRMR
Test [7] deals with T4, Histone-lysine N-methyltransferase EHMT2 (Homo sapiens, UniProt Q96KQ7).
T4 sequence (Q96KQ7 whole entry): T1 sequence (whole entry)
The test is described as §1.

The subject of a further test is HL-60. Put plainly: Antiproliferative activity against human HL60 cells at 200 uM after 72 hrs by CCK8 assay relative to control. It is filed as functional. The note with it: HL-60, 72 h.
The next test deals with MDA-MB-231. Nature of the test: Antiproliferative activity against human MDA-MB-231 cells at 200 uM after 72 hrs by sulforhodamine B assay relative to control. Type of test: functional. The note with it: MDA-MB-231, 72 h. In general terms: In SRB staining, fixed cells bind dye roughly in proportion to their protein.

Each structure is given as a SMILES string. Active and inactive are the calls of the source. The rule behind the calls is not given here.

On to `Nc1ncnc2c1ncn2[C@@H]1O[C@H](C[C@@H](N)CCC2CCCCC2)[C@@H](O)[C@H]1O`, for which the inhibition result in test [1] was “Dose-dependent effect”; in [2], 40.9%; in [3], “Dose-dependent effect”; in test [4] it was 42.7%.

Turning to `CCCN(CC1CCCCC1)C[C@H]1O[C@@H](n2cnc3c(N)ncnc32)[C@H](O)[C@@H]1O`, the inhibition result in test [1] was “Dose-dependent effect”; in [3], “Dose-dependent effect”; in [4] it was 19.8%. Further, in test [2], the inhibition result was “inactive”. Further, in test [5], the IC50 entry is on record as “Not Active”.

As to `Nc1ncnc2c1ncn2[C@@H]1O[C@H](C[C@H](N)CC2CCCCC2)[C@@H](O)[C@H]1O`, the inhibition entry was “Dose-dependent effect” in test [1], 58.1% in test [2], “Dose-dependent effect” in test [3] and 45.3% in [4]. In addition, the IC50 in [5] (read-out: IC50) amounted to 146 µM. The inhibition entry in [6] was “inactive”.

With `Nc1ncnc2c1ncn2[C@@H]1O[C@H](C[C@H](N)CCC2CCCCC2)[C@@H](O)[C@H]1O`, the inhibition entry is “Dose-dependent effect” in test [1], 46.3% in test [2], “Dose-dependent effect” in test [3] and 47.8% in test [4].

For the compound `Nc1ncnc2c1ncn2[C@@H]1O[C@H](C[C@H](N)CC2CCC2)[C@@H](O)[C@H]1O`, the inhibition result was “Dose-dependent effect” in test [1], 53.2% in test [2], “Dose-dependent effect” in test [3] and 44% in test [4]. Moreover, the half-maximal inhibitory concentration (IC50) in [5] (read-out: IC50) worked out at 115 µM.

`Nc1ncnc2c1ncn2[C@@H]1O[C@H](C[C@H](N)CC2CCCC2)[C@@H](O)[C@H]1O`: the inhibition entry in test [1] was “Dose-dependent effect”; in test [2], 12.5%; in [3] it was “Dose-dependent effect”; in [4], 43.6%.

As for `Nc1ncnc2c1ncn2[C@@H]1O[C@H](C[C@@H](N)CC2CCCCC2)[C@@H](O)[C@H]1O`, the inhibition entry was “Dose-dependent effect” in test [1], 72.7% in test [2], “Dose-dependent effect” in test [3] and 43.7% in test [4]. In addition, the IC50 in [5] (read-out: IC50) came out at 204 µM. Also, in test [6], the inhibition result was “inactive”.

With `Nc1ncnc2c1ncn2[C@@H]1O[C@H](C[C@@H](N)CC2CCC2)[C@@H](O)[C@H]1O`, the results for the IC50 in test [7] and in [5] (read-out: IC50) were 169 µM and 47.7 µM, respectively. Further, the inhibition result in test [1] was “Dose-dependent effect”; in test [2], 69.7%; in test [3] it was “Dose-dependent effect”; in [4] it was 58.9%. In addition, the inhibition result in [6] was “inactive”.

For the compound `CN(CC1CCCCC1)C[C@H]1O[C@@H](n2cnc3c(N)ncnc32)[C@H](O)[C@@H]1O`, the inhibition result was “Dose-dependent effect” in test [1], “Dose-dependent effect” in test [3] and 31.9% in test [4]. Also, the inhibition entry in [2] was “inactive”. The half-maximal inhibitory concentration (IC50) result in test [5] is “Not Active”.

In the case of `COc1cc2nc(N3CCCN(C)CC3)nc(NC3CCN(Cc4ccccc4)CC3)c2cc1OC`, the inhibition at 200 µM in the test with HL-60 came out at 81.8%; in the test with MDA-MB-231, 87.2%.

On to `Nc1ncnc2c1ncn2[C@@H]1O[C@H](C[C@@H](N)CC2CCCC2)[C@@H](O)[C@H]1O`, for which the IC50 in [7] is 191 µM; in test [5] (read-out: IC50) it was 95.1 µM. Besides, the inhibition entry was “Dose-dependent effect” in test [1], 75.7% in test [2], “Dose-dependent effect” in [3] and 55.3% in [4]. For the same compound, the inhibition entry in [6] was “inactive”.

`Nc1ncnc2c1ncn2[C@@H]1O[C@H](C[C@H](N)CC2CC2)[C@@H](O)[C@H]1O` registered a half-inhibitory concentration (IC50) in test [7] of 67.2 µM. Also, the inhibition entry in test [1] was “Dose-dependent effect”; in test [2] it was 52.2%; in test [3], “Dose-dependent effect”; in [6] it was 20%; in test [4] it was 65.7%.

As for `CCN(CC1CCCCC1)C[C@H]1O[C@@H](n2cnc3c(N)ncnc32)[C@H](O)[C@@H]1O`, the inhibition entry in test [1] was “Dose-dependent effect”; in test [2] it was 24.1%; in test [3], “Dose-dependent effect”; in test [4], 39.1%.
